Measurements reported in ChEMBL document CHEMBL5247621, “From dopamine 4 to sigma 1: Synthesis, SAR and biological characterization of a piperidine scaffold of σ1 modulators” (Eur J Med Chem, 2022).

Assays:
[1] = target: T1, Sigma non-opioid intracellular receptor 1 (Homo sapiens, UniProt Q99720); experiment: Displacement of [3H] Pentazocine from sigma 1 receptor in HEK293 cell membrane; format: cell membranes
[2] = target: T2, D(4) dopamine receptor (Homo sapiens, UniProt P21917); experiment: Displacement of [3H]N-methylspiperone from D4 receptor in HEK293 cell membrane; format: cell membranes; conditions: read-out: Ki
T2 sequence (P21917 whole entry): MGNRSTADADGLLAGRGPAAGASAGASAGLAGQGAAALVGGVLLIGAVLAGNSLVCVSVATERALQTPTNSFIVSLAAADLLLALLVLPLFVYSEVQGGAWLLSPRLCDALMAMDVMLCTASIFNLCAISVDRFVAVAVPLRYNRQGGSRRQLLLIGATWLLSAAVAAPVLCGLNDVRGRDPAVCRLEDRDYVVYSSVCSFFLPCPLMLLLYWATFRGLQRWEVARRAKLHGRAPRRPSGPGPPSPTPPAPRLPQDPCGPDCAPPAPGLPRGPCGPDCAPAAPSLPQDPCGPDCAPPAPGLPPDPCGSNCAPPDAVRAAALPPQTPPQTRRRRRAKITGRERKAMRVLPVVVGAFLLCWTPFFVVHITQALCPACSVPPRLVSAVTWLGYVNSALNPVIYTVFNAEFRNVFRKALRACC

[3] = target: T3, D(4) dopamine receptor (Homo sapiens) (UniProt P21917); experiment: Displacement of [3H]N-methylspiperone from D4 receptor in HEK293 cell membrane assessed as inhibition constant at 10 uM relative to control; format: cell membranes; parameters: scale not given: the % may be the effect or the level left
T3 sequence (whole entry): T2 sequence (P21917 whole entry)

[4] = target: Sigma intracellular receptor 2 (Homo sapiens, UniProt Q5BJF2); experiment: Displacement of [3H]DTG from sigma-2 receptor in HEK293 cell membrane assessed as inhibition constant; format: cell membranes
Sequence of Sigma intracellular receptor 2 (Q5BJF2 whole entry): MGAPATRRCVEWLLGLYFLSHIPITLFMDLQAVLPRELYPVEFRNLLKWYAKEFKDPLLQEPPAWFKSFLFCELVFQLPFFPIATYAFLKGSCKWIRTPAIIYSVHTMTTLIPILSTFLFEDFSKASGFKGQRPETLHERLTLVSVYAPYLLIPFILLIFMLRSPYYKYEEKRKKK
Summary of the method: (§1)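 Competitive radioligand binding in membranes harvested from HEK293 cells, with one radioligand per target: [3H]N-methylspiperone for D2, D3 and D4; [3H]SCH23390 for D1 and D5; [3H]pentazocine for σ1; [3H]DTG for σ2. Ki derived from inhibition of binding, each run in triplicate.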

[5] = Plasma protein binding in human assessed as unbound fraction; format: ADME, cell-free
Summary of the method: (§2)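 Plasma protein binding by equilibrium dialysis in human or mouse plasma, reported as fraction unbound (fu).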

[6] = target: D(1A) dopamine receptor (Homo sapiens, UniProt P21728); experiment: Displacement of [3H]SCH23390 from D1 receptor in HEK293 cell membrane assessed as inhibition constant; format: cell membranes; summary of the method: as §1
Sequence of D(1A) dopamine receptor (P21728 whole entry): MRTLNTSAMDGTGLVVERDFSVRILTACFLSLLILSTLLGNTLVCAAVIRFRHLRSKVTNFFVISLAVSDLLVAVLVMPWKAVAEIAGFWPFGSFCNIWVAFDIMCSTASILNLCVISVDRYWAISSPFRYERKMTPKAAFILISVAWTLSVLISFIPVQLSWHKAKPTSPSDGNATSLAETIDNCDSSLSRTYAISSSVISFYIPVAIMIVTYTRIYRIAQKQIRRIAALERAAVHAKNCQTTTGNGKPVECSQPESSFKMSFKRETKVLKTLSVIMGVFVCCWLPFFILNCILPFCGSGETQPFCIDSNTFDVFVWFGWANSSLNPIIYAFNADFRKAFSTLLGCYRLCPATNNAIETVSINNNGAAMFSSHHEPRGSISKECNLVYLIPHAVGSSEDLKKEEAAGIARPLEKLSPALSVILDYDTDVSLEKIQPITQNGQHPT

[7] = Plasma protein binding in mouse assessed as unbound fraction; format: ADME; summary of the method: as §2
[8] = target: D(2) dopamine receptor (Homo sapiens, UniProt P14416); experiment: Displacement of [3H]N-methylspiperone from D2 receptor in HEK293 cell membrane assessed as inhibition constant; format: cell membranes; summary of the method: as §1
Sequence of D(2) dopamine receptor (P14416 whole entry): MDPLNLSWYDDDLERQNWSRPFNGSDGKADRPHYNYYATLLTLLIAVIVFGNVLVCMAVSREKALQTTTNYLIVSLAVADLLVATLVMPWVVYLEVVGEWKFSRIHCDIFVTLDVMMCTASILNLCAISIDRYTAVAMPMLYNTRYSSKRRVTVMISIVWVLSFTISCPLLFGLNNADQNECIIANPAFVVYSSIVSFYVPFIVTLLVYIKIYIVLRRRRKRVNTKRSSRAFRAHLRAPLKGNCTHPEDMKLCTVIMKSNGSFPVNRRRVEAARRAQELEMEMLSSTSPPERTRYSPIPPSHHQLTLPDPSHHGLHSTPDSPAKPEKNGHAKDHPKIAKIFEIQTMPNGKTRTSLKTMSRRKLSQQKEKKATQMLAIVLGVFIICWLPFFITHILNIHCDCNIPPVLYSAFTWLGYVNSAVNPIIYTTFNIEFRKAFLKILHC

[9] = target: D(3) dopamine receptor (Homo sapiens, UniProt P35462); experiment: Displacement of [3H]N-methylspiperone from D3 receptor in HEK293 cell membrane assessed as inhibition constant; format: cell membranes; summary of the method: as §1
Sequence of D(3) dopamine receptor (P35462 whole entry): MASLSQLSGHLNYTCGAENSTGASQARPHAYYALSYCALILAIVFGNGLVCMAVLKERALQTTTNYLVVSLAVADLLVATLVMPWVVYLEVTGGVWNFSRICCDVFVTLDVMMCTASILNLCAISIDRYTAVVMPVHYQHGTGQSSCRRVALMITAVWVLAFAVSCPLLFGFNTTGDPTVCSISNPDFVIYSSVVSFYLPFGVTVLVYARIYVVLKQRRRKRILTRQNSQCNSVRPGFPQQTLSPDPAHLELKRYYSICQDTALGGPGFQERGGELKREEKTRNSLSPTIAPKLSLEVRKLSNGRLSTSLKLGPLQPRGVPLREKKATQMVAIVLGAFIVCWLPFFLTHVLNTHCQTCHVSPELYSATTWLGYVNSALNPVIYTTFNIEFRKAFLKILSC

[10] = target: D(1B) dopamine receptor (Homo sapiens, UniProt P21918); experiment: Displacement of [3H]SCH23390 from D5 receptor in HEK293 cell membrane assessed as inhibition constant; format: cell membranes; summary of the method: as §1
Sequence of D(1B) dopamine receptor (P21918 whole entry): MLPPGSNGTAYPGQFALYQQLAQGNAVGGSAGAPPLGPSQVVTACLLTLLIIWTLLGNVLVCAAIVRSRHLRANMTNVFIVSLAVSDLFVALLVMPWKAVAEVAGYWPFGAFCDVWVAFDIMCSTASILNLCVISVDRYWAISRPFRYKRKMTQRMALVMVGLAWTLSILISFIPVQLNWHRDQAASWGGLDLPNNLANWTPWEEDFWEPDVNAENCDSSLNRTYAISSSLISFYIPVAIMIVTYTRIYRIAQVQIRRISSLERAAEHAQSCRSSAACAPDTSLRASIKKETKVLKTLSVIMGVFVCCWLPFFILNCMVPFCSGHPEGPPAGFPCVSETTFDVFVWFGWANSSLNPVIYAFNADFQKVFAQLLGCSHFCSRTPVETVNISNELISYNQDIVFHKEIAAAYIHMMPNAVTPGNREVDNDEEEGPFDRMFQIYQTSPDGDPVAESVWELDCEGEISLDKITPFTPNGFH

[11] = Intrinsic clearance in human liver microsomes; format: ADME, Microsome; conditions: read-out: CLH
Summary of the method: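 Intrinsic clearance measured in human liver microsomes. Hepatic clearance predicted from it with the well-stirred organ model, binding terms excluded.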

[12] = target: T1, Sigma non-opioid intracellular receptor 1; experiment: Binding affinity to sigma 1 receptor in human Jurkat cells; format: cell-based
[13] = Half life in mouse plasma at 5 mg/kg, ip measured after 24 hrs; format: ADME, organism-based; conditions: in vivo
Summary of the method: (§3)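 Discrete mouse study, single intraperitoneal dose of 5 mg/kg in 10% DMSO/10% Cremophor EL/30% PEG400/50% water. Plasma and brain concentrations followed over 24 h. Parameters estimated by non-compartmental analysis.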

[14] = Half life in mouse brain at 5 mg/kg, ip measured after 24 hrs; format: ADME, organism-based; conditions: in vivo; summary of the method: as §3
[15] = Mean residence time in mouse plasma at 5 mg/kg, ip measured after 24 hrs; format: ADME, organism-based; conditions: in vivo; summary of the method: as §3
[16] = Mean residence time in mouse brain at 5 mg/kg, ip measured after 24 hrs; format: ADME, organism-based; conditions: in vivo; summary of the method: as §3
[17] = Tmax in mouse plasma at 5 mg/kg, ip measured after 24 hrs; format: ADME, organism-based; conditions: in vivo; summary of the method: as §3
[18] = Tmax in mouse brain at 5 mg/kg, ip measured after 24 hrs; format: ADME, organism-based; conditions: in vivo; summary of the method: as §3
[19] = Cmax in mouse plasma at 5 mg/kg, ip measured after 24 hrs; format: ADME, organism-based; parameters: dose 5 mg/kg, time 24 hrs, route ip; conditions: in vivo; summary of the method: as §3
[20] = Cmax in mouse brain at 5 mg/kg, ip measured after 24 hrs; format: ADME, organism-based; parameters: time 24 hrs, dose 5 mg/kg, route ip; summary of the method: as §3
[21] = AUC(infinity) in mouse plasma at 5 mg/kg, ip measured after 24 hrs; format: ADME, organism-based; parameters: dose 5 mg/kg, time 24 hrs, route ip; conditions: in vivo; summary of the method: as §3
[22] = AUC(infinity) in mouse brain at 5 mg/kg, ip measured after 24 hrs; format: ADME, organism-based; parameters: dose 5 mg/kg, time 24 hrs, route ip; summary of the method: as §3
[23] = Ratio of total drug concentration in mouse brain to plasma at 5 mg/kg, ip measured after 1 hr; format: ADME, organism-based
Summary of the method: (§4)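 Mice received 5 mg/kg IP in 10% DMSO/10% Cremophor EL/30% PEG400/50% water. Kp is total brain concentration divided by total plasma concentration, taken at 1 h and 5 h post-dose.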

[24] = Ratio of total drug concentration in mouse brain to plasma at 5 mg/kg, ip measured after 5 hrs; format: ADME, organism-based; summary of the method: as §4
[25] = Ratio of free drug concentration in mouse brain to plasma at 5 mg/kg, ip measured after 1 hr; format: ADME, organism-based
Summary of the method: (§5)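 Mice received 5 mg/kg IP in 10% DMSO/10% Cremophor EL/30% PEG400/50% water. Kp,uu is free brain over free plasma concentration at 1 h and 5 h. Free levels are corrected with unbound fractions measured in mouse plasma protein binding and in mouse brain homogenate binding.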

[26] = Ratio of free drug concentration in mouse brain to plasma at 5 mg/kg, ip measured after 5 hrs; format: ADME, organism-based; conditions: read-out: K(p,uu,brain); summary of the method: as §5

T1 sequence (Q99720 whole entry): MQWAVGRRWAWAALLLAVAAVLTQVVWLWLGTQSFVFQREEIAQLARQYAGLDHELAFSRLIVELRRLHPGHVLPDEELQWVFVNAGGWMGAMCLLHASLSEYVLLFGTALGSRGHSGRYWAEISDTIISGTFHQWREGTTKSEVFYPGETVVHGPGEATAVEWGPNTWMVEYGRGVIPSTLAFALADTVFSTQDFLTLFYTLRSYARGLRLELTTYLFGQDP

**Q.** With `COc1ccc(CN2CCO[C@H](COc3ccccc3)C2)cc1F` as the molecule, how does the Ki ([1]; read-out: Ki) read?
**A.** 41 nM

**Q.** What about the Ki [2] of the same molecule?
**A.** 5 nM

**Q.** With `Fc1ccc(CN2CCCC23CCN(Cc2cn4ccccc4n2)C3)cc1F` (centres undefined) as the molecule, how does the Ki ([1]; read-out: Ki) read?
**A.** 3.6 nM

**Q.** What about the Activity [3] of the same molecule?
**A.** -0.7%

**Q.** What about the Ki [4] of the same molecule?
**A.** 23 nM

**Q.** And the Fu [5]?
**A.** 2.7%

**Q.** What about the Ki [6] of the same molecule?
**A.** > 10000 nM

**Q.** What about the Fu [7] of the same molecule?
**A.** 30.2%

**Q.** With `Cc1cccc(CO[C@H]2CCCN(Cc3ccc4c(cnn4C)c3)C2)n1` as the molecule, how does the Ki ([1]; read-out: Ki) read?
**A.** 1280 nM

**Q.** What about the Activity [3] of the same molecule?
**A.** 23%

**Q.** Which results are given for `Cn1ncc2cc(CN3CCO[C@H](COc4ccc(F)c(F)c4)C3)ccc21`?
**A.** Ki ([1]; read-out: Ki): 23 nM; Ki [2]: 28 nM

**Q.** With `Cn1cnc2cc(CN3CCC(OCc4ccc(Cl)c(F)c4)CC3)ccc21` as the molecule, how does the Ki ([1]; read-out: Ki) read?
**A.** 31 nM

**Q.** What about the Activity [3] of the same molecule?
**A.** 48%

**Q.** What about the Fu [5] of the same molecule?
**A.** 13%

**Q.** What about the Fu [7] of the same molecule?
**A.** 75%

**Q.** With `Fc1ccc(COC2CCN(Cc3ncc4ccccn34)CC2)cc1F` as the molecule, how does the Ki ([1]; read-out: Ki) read?
**A.** 143 nM

**Q.** For `Fc1ccc(CN2CCCC23CCN(Cc2cc4ccc(Cl)cc4[nH]2)C3)cc1F` (centres undefined), which Ki ([1]; read-out: Ki) is on record?
**A.** 5.5 nM

**Q.** And the Ki ([1]; read-out: pKi (converted))?
**A.** 5.37 nM

**Q.** What about the Ki [2] of the same molecule?
**A.** 268 nM

**Q.** What about the Ki [4] of the same molecule?
**A.** 23 nM

**Q.** What about the Ki [8] of the same molecule?
**A.** > 10000 nM

**Q.** What about the Ki [9] of the same molecule?
**A.** 118 nM

**Q.** What about the Ki [10] of the same molecule?
**A.** > 10000 nM

**Q.** What about the Ki [6] of the same molecule?
**A.** 2370 nM

**Q.** With `Fc1cc(COC2CCN(Cc3cn4ccccc4n3)CC2)ccc1Cl` as the molecule, how does the Ki ([1]; read-out: Ki) read?
**A.** 2.3 nM

**Q.** For `Cc1c(Cl)cccc1NC(=O)CN1CCC2(CCCN2Cc2ccc(F)c(F)c2)C1` (centres undefined), which Ki ([1]; read-out: Ki) is on record?
**A.** 14 nM

**Q.** What about the Ki [2] of the same molecule?
**A.** 1700 nM

**Q.** What about the Ki [4] of the same molecule?
**A.** 43 nM

**Q.** What about the Ki [6] of the same molecule?
**A.** > 10000 nM

**Q.** With `Fc1cc(COC2CCN(Cc3ccc4[nH]ncc4c3)CC2)ccc1Cl` as the molecule, how does the Ki ([1]; read-out: Ki) read?
**A.** 0.7 nM

**Q.** What about the CLint scaled [11] of the same molecule?
**A.** 26.3 mL/min/kg

**Q.** And the Fu [5]?
**A.** 7%

**Q.** And the Fu [7]?
**A.** 6.5%

**Q.** What does the source list for `FC(F)(F)c1cccc(COC2CCN(Cc3cn4ccccc4n3)CC2)c1`?
**A.** Ki ([1]; read-out: Ki): 3.5 nM; Ki [2]: 175 nM; Fu [5]: 2.2%; Fu [7]: 8.8%

**Q.** For `FC(F)(F)c1cccc(COC2CCN(Cc3ccc4[nH]cnc4c3)CC2)c1`, which Ki [4] is on record?
**A.** 73 nM

**Q.** What about the Ki [10] of the same molecule?
**A.** > 10000 nM

**Q.** What about the Ki [6] of the same molecule?
**A.** > 10000 nM

**Q.** Which Ki ([1]; read-out: Ki) does the source give for `c1ccc(OC[C@@H]2CN(Cc3ccc4[nH]ccc4c3)CCO2)cc1` here?
**A.** 44 nM

**Q.** And the Ki [2]?
**A.** 3.3 nM

**Q.** For `Cc1c(Cl)cccc1NC(=O)CN1CCC(OCc2ccc(Cl)c(F)c2)CC1`, which Ki ([1]; read-out: Ki) is on record?
**A.** 97 nM

**Q.** For `Cc1cc(NC(=O)CN2CCC3(CCCN3Cc3ccc(F)c(F)c3)C2)ccc1F` (centres undefined), which Ki ([1]; read-out: Ki) is on record?
**A.** 16 nM

**Q.** And the Activity [3]?
**A.** 14%

**Q.** And the Ki [4]?
**A.** 47 nM

**Q.** What about the Ki [9] of the same molecule?
**A.** 512 nM

**Q.** And the Ki [10]?
**A.** > 10000 nM

**Q.** And the Ki [6]?
**A.** > 10000 nM

**Q.** For `Fc1cc(COC2CCN(Cc3ccc4[nH]cnc4c3)CC2)ccc1Cl`, which Ki ([1]; read-out: Ki) is on record?
**A.** 3.1 nM

**Q.** What about the Ki [2] of the same molecule?
**A.** 1160 nM

**Q.** And the Ki [12]?
**A.** 3.9 nM

**Q.** And the Ki [4]?
**A.** 70 nM

**Q.** And the Ki [6]?
**A.** > 10000 nM

**Q.** And the t1/2 [13]?
**A.** 3.68 h

**Q.** What about the t1/2 [14] of the same molecule?
**A.** 6.88 h

**Q.** And the MRT [15]?
**A.** 4.54 h

**Q.** And the MRT [16]?
**A.** 8.3 h

**Q.** What about the Tmax [17] of the same molecule?
**A.** 0.67 h

**Q.** What about the Tmax [18] of the same molecule?
**A.** 1.67 h

**Q.** What about the Cmax [19] of the same molecule?
**A.** 401 ng/mL

**Q.** And the Cmax [20]?
**A.** 1890 ng/mL

**Q.** What about the AUC [21] of the same molecule?
**A.** 2225 ng·h/mL

**Q.** And the AUC(0-inf) [22]?
**A.** 13900 ng·h/mL

**Q.** What about the Kp [23] of the same molecule?
**A.** 4.94

**Q.** What about the Kp at 5 h [24] of the same molecule?
**A.** 2.4

**Q.** What about the “K(p,uu,brain)” value [25] of the same molecule?
**A.** 2.43

**Q.** And the Kp uu at 5 h [26]?
**A.** 4.88
